Rows were chosen to be rich in hits. Some 0.95% of all compounds tested hit in one or more screens of this group.
CAL PDZ FP-1: CAL PDZ peptide-binding inhibitors, primary screen, biochemical, fluorescence polarization, Cer-tagged CAL PDZ, HTS; Golgi-associated PDZ and coiled-coil motif-containing protein (Homo sapiens), Q9HD26; purified CAL PDZ, TMR-peptide fluorescence polarization, 1 h; inhibition, % at 20 µM; hit rate 0.02% among 330,000;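 active means highest replicate inhibition of at least 40%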;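 further: plate controls were DMSO neutral control wells for no effect and unlabeled competitor peptide control wells for full effect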
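material = purified tagged CAL PDZ domain construct (CerCALP) | buffer or medium = sodium phosphate/NaCl buffer pH 7.4 with TCEP, IgG, Thesit | reagent = TMR-labelled reporter peptide T*-PRC34 bound in PDZ groove | incubation = 1 h room-temperature incubation prior to read | measured by = fluorescence polarization (mP) | evaluation = percent inhibition from loss of millipolarization | control set = unlabelled peptide and DMSO controls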
CAL PDZ FP-2: untagged CAL PDZ binding inhibitors, primary screen, biochemical, fluorescence polarization, HTS. purified CAL PDZ, TMR-peptide fluorescence polarization, 1 h. inhibition, % at 24.9 µM. hit rate 0.92% among 300,000. AID 602252, 2012;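 active means mean inhibition of at least 30% with at least half of replicates also reaching 30%; inconclusive means no clear call, values can overlap the other calls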;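 further: 0% = DMSO neutral control and 100% = excess unlabeled competitor peptide PRC23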
miR122 inh: miR-122 Renilla sensor signal increase in Huh7, primary screen, miR-122 inhibitor project, cell-based, single point, plate reader. Huh7 miR-122 Renilla luciferase sensor, 48 h; neutral wells = 0, positive control = 100. hit rate 0.3% among 340,000. AID 602342, 2012. activation (reporter increase), % at 12.5 µM;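 active means mean replicate activation score at least 90 and every replicate individually at or above 90; inconclusive means only one of the two criteria met; inactive means neither criterion met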;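 further: higher luciferase means less miR-122 activity so hits act as miR-122 inhibitors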
PvdQ inh: P. aeruginosa PvdQ acylase inhibitors, primary screen, biochemical, fluorescence, plate reader and imaging, single point. PvdQ acylase [Pseudomonas aeruginosa LESB58]. purified PvdQ acylase. inhibition, % at 10 µM. hit rate 0.063% among 340,000; in the data active means inhibition above about 30%, passing the limit was not always enough; inconclusive means no clear call, values can overlap the other calls;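 further: 0% = vehicle neutral wells and 100% = reference inhibitor wells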
Starred values were filed as active, the others as inactive; ? = inconclusive; nt = not tested or not shown; [ ] = another dose, or the depositor's remark.

SMILES	CAL PDZ FP-1	CAL PDZ FP-2	miR122 inh	PvdQ inh
O=CN(c1ccccc1)c1ccc2ccccc2c1	-2	-4	nt	79*
COc1cc(/C=C/C(=O)OCC(=O)N2CCC(C)CC2)ccc1OCC#N	-1	-4	-4	-14
Cc1cc(NC(=O)CSc2nnc(-c3ccncc3)n2Cc2ccccc2)n(-c2ccccc2)n1	0	6	-3	-15
CN(Cc1nccn1C)C(=O)c1cc(COc2ccc3ncccc3c2)on1	25	42*	nt	-22
CC/C(=N\NS(=O)(=O)c1ccc(C)cc1)c1ccco1	nt	36*	16	-13
O=C1CCC[C@@H]2Cc3nc4ccc(O)cc4cc3[C@@H]3CCN1[C@H]23	-2	0	-7	-15
Cc1sc2nc(SC3CCOC3=O)n(Cc3ccccc3)c(=O)c2c1C (stereo not given)	-4	-1	nt	-4
Cc1noc(C)c1COc1cccc(C(=O)OC(C)C#N)c1 (stereo not given)	-1	73*	nt	-11
O=[N+]([O-])c1cccnc1N/N=C/c1ccccc1O	-1	76*	0	-7
Cc1ccc(CNS(=O)(=O)c2c(C)[nH]c(C)c2C(=O)N2CCCC2)cc1	0	-3	-2	-22
O=C(O)c1cc2c(cc1Cl)N1CCCCCC1=NS2(=O)=O	1	51*	nt	-17
CCOc1ccc(S(=O)(=O)N2CN3CCN(C3)C2)cc1	0	63*	-10	-8
O=c1c(C(c2ccc(Br)cc2)c2c(O)nc3n(c2=O)CCCS3)c(O)nc2n1CCCS2	0	8	0	-7
CCOc1ccc(S(=O)(=O)N2CCNC(=O)C2)cc1	0	15	8	0
COc1cccc(CNS(=O)(=O)c2c(C)[nH]c(C)c2C(=O)N2CCCCC2)c1	-2	-6	4	-16
COc1ccc(-n2c(=O)c3ccccc3n(CC(=O)c3ccccc3)c2=O)cc1OC	-4	2	-4	0
Cc1cc(C(=O)Nc2ccc3ccccc3c2)c(C)o1	-1	41*	4	-3
Cc1noc(C)c1COC(=O)CCc1nc2ccccc2c(=O)[nH]1	nt	45*	16	-16
N#CC1=C(C=Nc2ccccc2O)CCC1	-2	-27	-2	-19
Cc1noc(C)c1COc1ccc(C(=O)OC(C)C(=O)Nc2ccc(S(=O)(=O)N3CCOCC3)cc2)cc1 (stereo not given)	-1	54*	nt	-13
Cc1cc(OCC(=O)NCCCn2ccnc2)c2c(C)cc(=O)oc2c1	-1	-5	0	-12
COc1ccc(C2C(C(=O)N3CCOCC3)CCC(=O)N2c2ccc(OC)cc2)cc1 (stereo not given)	-1	108*	3	-10
COc1ccccc1/C=C/C(=O)/C=C/c1ccccc1O	0	-2	126*	-10
Cc1ccc(S(=O)(=O)N(C)c2ccc(OC(C)C(=O)N3CCCC3)cc2)cc1C (stereo not given)	0	6	nt	-1
O=C1C2C3CC(C(Br)C3Br)C2C(=O)N1CC1CCCO1 (stereo not given)	2	-4	-5	-4
SMILES	CAL PDZ FP-1	CAL PDZ FP-2	miR122 inh	PvdQ inh
COc1cc(OC)cc(C(=O)N[C@H](C(=O)NC2=NCCS2)C(C)C)c1	-1	nt	1	-13
CCOc1ccccc1C(=O)N1CCN(c2cccc(Cl)c2)CC1	-2	nt	139*	-9
COCCN(C(=O)COC(=O)/C=C/c1ccc2ccccc2n1)c1c(N)n(Cc2ccccc2)c(=O)[nH]c1=O	-4	43*	-7	-16
CC(=O)NC(CCS(C)(=O)=O)C(=O)Nc1ccc(Cl)c(Cl)c1 (stereo not given)	0	-1	nt	-5
Cc1cnc(NS(=O)(=O)c2ccc(Cl)cc2)c(Br)c1	-1	-12	nt	-2
CC(=O)c1cccc(NC(=O)c2cccc3ccccc23)c1	-1	52*	2	-3
CN(C)C1(CNC(=S)Nc2ccccc2C(F)(F)F)CCCCC1	0	61*	nt	-17
C[C@@H]1CN([C@H](C)CO)C(=O)c2cccc(NC(=O)Nc3ccccc3)c2O[C@@H]1CN(C)Cc1ccc(Cl)c(Cl)c1	nt	nt	22[16.7 µM]	nt
Cn1c(=O)c2c(nc(NCCO)n2C)n(C)c1=O	-2	0	-2	-7
C/C(=N\NC(=O)c1cc(-c2cccs2)nc2ccccc12)c1ccccn1	0	-1	151*	4
CN1C(=O)c2cc(NC(=O)Cc3ccccc3)ccc2OC[C@@H]2O[C@@H](CC(=O)NCC3CC3)CC[C@@H]21	nt	nt	183*[16.7 µM]	nt
Cc1ccccc1NC(=O)c1ccc(NS(=O)(=O)c2cc(C(C)(C)C)cc(C)c2C)cc1	0	10	321*	5
COc1ccc2c(c1OC)C(=O)OC2CC(=O)O (stereo not given)	-1	-3	2	-13
Nn1c(SCC(=O)Nc2cccc(S(N)(=O)=O)c2)nnc1C1CC1	0	70*	nt	-10
COc1ccc(CN2CCNC(=O)C2CC(=O)N(C)CCC2CCOCC2)cc1OC (stereo not given)	0	93*	-8	-9
CCOCCCNC(=O)c1ccc(OC)cc1	-1	-2	-3	-14
O=C(Nc1ccc(-c2nc3ccccc3[nH]2)cc1)c1ccco1	-7	-7	-4	5
Cc1cc(Nc2ccccc2Cl)nc(-c2ccccc2O)n1	nt	57*	-4	-16
Cc1cc(Cl)c(S(=O)(=O)Nc2ccc3c(c2)OCO3)cc1OCC(=O)NC1CCCCC1	-1	-2	94*	0
CC(NC(=O)c1cccc(S(=O)(=O)N(C)C)c1)C1CC2CCC1C2 (stereo not given)	-2	-4	4	9
CC(C1CC1)N(C(=O)c1ccccc1O)c1ccccc1 (stereo not given)	-1	-1	1	-12
O=C(CSc1nnc(CNC(=O)c2c(F)cccc2Cl)o1)NC1CCCC1	-1	74*	-4	-16
O=[N+]([O-])c1ccc(NN=Cc2ccccc2O)nc1	0	42*	-5	-10
O=[N+]([O-])c1nn(-c2ccc(Cl)cc2)n(O)c1=NCc1ccccc1	0	5	-2	41*
O=C(C1CCC(=O)N(C2CCCCCC2)C1)N1CCN(c2ccccc2Cl)CC1 (stereo not given)	-3	-2	-6	-13
SMILES	CAL PDZ FP-1	CAL PDZ FP-2	miR122 inh	PvdQ inh
O=C(NCc1cccnc1)/C(=C/c1ccc(-c2cccc(C(F)(F)F)c2)o1)NC(=O)c1ccccc1	32	42*	21	-13
C=CCNC(=O)/C(C#N)=C/c1c(N2CCN(c3cccc(Cl)c3)CC2)nc2c(C)cccn2c1=O	-1	nt	14	-9
N#CCCn1c(=O)n(CCC#N)c2ccccc21	0	8	-2	-15
O=C(NCc1ccccc1F)c1ccc2c(c1)OCO2	-1	3	-6	-3
O=C(O)c1ccccc1C(=O)N1CCN(c2cccc(Cl)c2)CC1	-1	-5	-2	-6
Cc1ccc(S(=O)(=O)N(C)C[C@H]2Oc3ccc(NC(=O)C4CC4)cc3CC(=O)N([C@H](C)CO)C[C@H]2C)cc1	nt	nt	-2[16.7 µM]	nt
OCCC1CN(Cc2cnc(N3CCCC3)s2)CCN1C1CCCC1 (stereo not given)	0	2	-6	-5
O=C(Nc1cccc(S(=O)(=O)N2CCOCC2)c1)c1ccccn1	1	75*	nt	-4
